The source of these data is ChEMBL document CHEMBL1156845, “Spirocyclic ureas: orally bioavailable 11 beta-HSD1 inhibitors identified by computer-aided drug design” (Bioorg Med Chem Lett, 2010).

Where only a bound is given, the exact number is not on record here.

A short description of series [1]: Clearance in rat at 1.9 mg/kg, iv. Details: dose 1.9 mg/kg, route intravenous. It counts as ADME, organism-based. As to conditions: in vivo. A digest of the protocol: (§1)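 PK after oral and IV dosing, with compounds given as sodium salts. Rat and mouse received 9.68 mg/kg PO and 1.9 mg/kg IV; cynomolgus monkey received 2 mg/kg PO and 1 mg/kg IV. AUC(inf) and t1/2 are the oral parameters, clearance is from the IV arm, and %F is oral bioavailability.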

Series [2] can be described thus: Clearance in mouse at 1.9 mg/kg, iv. The conditions noted are these: in vivo. Details: dose 1.9 mg/kg, route intravenous. It counts as ADME, organism-based. A digest of the protocol:
as §1

Series [3] is described as follows: Half life in rat at 9.68 mg/kg, po and 1.9 mg/kg, iv. The conditions noted are these: in vivo. It counts as ADME, organism-based. A digest of the protocol: as §1
A further series has as its target Cytochrome P450 2C9 (Homo sapiens, UniProt P11712). The series is described as follows: Inhibition of CYP2C9. It counts as ADME.
The target in a further series is Cytochrome P450 3A4 (Homo sapiens, UniProt P08684). The series is described as follows: Inhibition of CYP3A4. It counts as ADME.
The nature of series [4]: AUC (infinity) in mouse at 9.68 mg/kg, po and 1.9 mg/kg, iv. It counts as ADME, organism-based. As to conditions: plasma. A digest of the protocol: as §1
Series [5] can be described thus: Oral bioavailability in cynomolgus monkey at 2 mg/kg. The conditions noted are these: in vivo. In kind it is ADME, organism-based, Macaca fascicularis. A digest of the protocol: as §1
Series [6] can be described thus: Oral bioavailability in rat at 9.68 mg/kg. It counts as ADME, organism-based. As to conditions: in vivo. A digest of the protocol: as §1
Series [7] can be described thus: Half life in mouse at 9.68 mg/kg, po and 1.9 mg/kg, iv. In kind it is ADME, organism-based. The conditions noted are these: in vivo. A digest of the protocol: as §1
Series [8] in a line: Drug level in mouse liver at 30 mg/kg, po after 4 hrs by LC-MS/MS analysis. It counts as ADME, organism-based. Details: dose 30 mg/kg, route oral. The conditions noted are these: read-out: Drug uptake. A digest of the protocol: (§2)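 Mice (n = 3) were dosed PO at 30 mg/kg as a suspension in 0.5% methocellulose in PBS. Plasma, liver and adipose were harvested at 4 h and snap frozen. Thawed tissue was homogenized in 0.05 M BES, pH 7, and extracted into acetonitrile. Levels were measured by LC–MS/MS against standard curves made separately in each tissue matrix.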

Series [9] can be described thus: AUC (infinity) in rat at 9.68 mg/kg, po and 1.9 mg/kg, iv. In kind it is ADME, organism-based. The conditions noted are these: plasma. A digest of the protocol:
as §1

For a further series, the target named is Cytochrome P450 2D6 (Homo sapiens, UniProt P10635). The series can be described thus: Inhibition of CYP2D6. It counts as ADME.
The target in series [10] is T1, 11-beta-hydroxysteroid dehydrogenase type 2 (Homo sapiens, UniProt P80365).
T1 sequence (P80365 whole entry): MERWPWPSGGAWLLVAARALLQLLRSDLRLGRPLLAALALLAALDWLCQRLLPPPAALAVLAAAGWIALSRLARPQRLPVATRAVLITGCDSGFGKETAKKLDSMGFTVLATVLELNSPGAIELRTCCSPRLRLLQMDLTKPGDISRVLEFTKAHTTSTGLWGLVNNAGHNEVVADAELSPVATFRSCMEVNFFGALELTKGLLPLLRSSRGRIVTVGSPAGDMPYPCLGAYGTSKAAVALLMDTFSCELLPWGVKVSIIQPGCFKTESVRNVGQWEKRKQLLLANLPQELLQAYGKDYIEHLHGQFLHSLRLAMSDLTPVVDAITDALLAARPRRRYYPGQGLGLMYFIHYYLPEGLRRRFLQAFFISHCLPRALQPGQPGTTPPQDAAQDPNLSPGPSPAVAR
The series is described as follows: Inhibition of 11beta-HSD2.

Series [11] deals with T2, 11-beta-hydroxysteroid dehydrogenase 1 (Homo sapiens, UniProt P28845). The series is described as follows: Inhibition of human recombinant 11beta-HSD1 expressed in CHO cells assessed as conversion of [3H]cortisone to [3H]cortisol by SPA. In kind it is cell-based.
A short description of series [12]: Half life in cynomolgus monkey at 2 mg/kg, po and 1 mg/kg, iv. In kind it is ADME, organism-based, Macaca fascicularis. As to conditions: in vivo. A digest of the protocol:
as §1

Series [13] in a line: AUC (infinity) in cynomolgus monkey at 2 mg/kg, po and 1 mg/kg, iv. In kind it is ADME, organism-based, Macaca fascicularis. The conditions noted are these: plasma. A digest of the protocol: as §1
Series [14] can be described thus: Clearance in cynomolgus monkey at 1 mg/kg, iv. The conditions noted are these: in vivo. In kind it is ADME, organism-based, Macaca fascicularis. More on the design: dose 1 mg/kg, route intravenous. A digest of the protocol: as §1
The target in series [15] is T2, 11-beta-hydroxysteroid dehydrogenase 1. The series is described as follows: Inhibition of 11beta-HSD1 in human adipocytes assessed as conversion of [3H]cortisone to [3H]cortisol after 2 hrs by SPA. In kind it is cell-based.
Series [16] is described as follows: Drug level in mouse adipose at 30 mg/kg, po after 4 hrs by LC-MS/MS analysis. In kind it is ADME, organism-based. Details: dose 30 mg/kg, route oral. As to conditions: adipose tissue, read-out: Drug uptake. A digest of the protocol:
as §2

A short description of series [17]: Oral bioavailability in mouse at 9.68 mg/kg. It counts as ADME, organism-based. The conditions noted are these: in vivo. A digest of the protocol: as §1
Series [18] in a line: Half life in human liver microsomes. In kind it is ADME, Microsome. (Microsomes from liver hold many membrane-bound enzymes, among them those of drug oxidation.)
A short description of series [19]: Drug level in mouse plasma at 30 mg/kg, po after 4 hrs by LC-MS/MS analysis. In kind it is ADME, organism-based. Details: dose 30 mg/kg, route oral. A digest of the protocol:
as §2

The test system of another series is Cynomolgus monkey. The series is described as follows: Inhibition of 11beta-HSD1 in cynomolgus monkey assessed as reduction of plasma cortisol concentration at 10 mg/kg, po administered 2 hrs before cortisone 21-acetate challenge measured every 30 mins for 6 hrs. It counts as functional, Macaca fascicularis. Details: scale not given: the % may be the effect or the level left. A digest of the protocol:
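Cynomolgus monkeys (n = 5, crossover, 7-day washout) were given dexamethasone at t = −8 h to suppress endogenous cortisol. Vehicle or compound (10 mg/kg PO) followed at t = 0, then cortisone 21-acetate challenge (25 mg PO) at t = 2 h. Blood was sampled every 30 min for 6 h to measure plasma cortisol.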

T2 sequence (P28845 whole entry): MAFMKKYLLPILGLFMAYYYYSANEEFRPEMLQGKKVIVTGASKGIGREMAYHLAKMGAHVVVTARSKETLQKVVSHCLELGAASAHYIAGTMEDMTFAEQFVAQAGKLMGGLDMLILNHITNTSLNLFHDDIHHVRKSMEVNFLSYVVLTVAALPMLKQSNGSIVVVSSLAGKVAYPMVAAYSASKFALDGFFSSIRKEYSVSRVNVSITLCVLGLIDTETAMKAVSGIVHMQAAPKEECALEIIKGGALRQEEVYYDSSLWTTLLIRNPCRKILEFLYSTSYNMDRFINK
Cytochrome P450 2C9, sequence (P11712 whole entry): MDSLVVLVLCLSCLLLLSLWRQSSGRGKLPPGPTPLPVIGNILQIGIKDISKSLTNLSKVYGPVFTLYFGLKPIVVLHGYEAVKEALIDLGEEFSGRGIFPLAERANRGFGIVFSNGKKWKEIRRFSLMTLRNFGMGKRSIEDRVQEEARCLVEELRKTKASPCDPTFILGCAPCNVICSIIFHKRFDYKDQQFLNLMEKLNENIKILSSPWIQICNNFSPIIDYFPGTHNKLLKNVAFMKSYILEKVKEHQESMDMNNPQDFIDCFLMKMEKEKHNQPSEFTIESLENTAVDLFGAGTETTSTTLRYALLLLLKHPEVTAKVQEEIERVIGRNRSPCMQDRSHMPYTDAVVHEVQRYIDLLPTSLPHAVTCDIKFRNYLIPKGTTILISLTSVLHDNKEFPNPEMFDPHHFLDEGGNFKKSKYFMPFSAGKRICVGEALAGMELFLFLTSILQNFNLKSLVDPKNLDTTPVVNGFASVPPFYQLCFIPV
Cytochrome P450 2D6, sequence (P10635 whole entry): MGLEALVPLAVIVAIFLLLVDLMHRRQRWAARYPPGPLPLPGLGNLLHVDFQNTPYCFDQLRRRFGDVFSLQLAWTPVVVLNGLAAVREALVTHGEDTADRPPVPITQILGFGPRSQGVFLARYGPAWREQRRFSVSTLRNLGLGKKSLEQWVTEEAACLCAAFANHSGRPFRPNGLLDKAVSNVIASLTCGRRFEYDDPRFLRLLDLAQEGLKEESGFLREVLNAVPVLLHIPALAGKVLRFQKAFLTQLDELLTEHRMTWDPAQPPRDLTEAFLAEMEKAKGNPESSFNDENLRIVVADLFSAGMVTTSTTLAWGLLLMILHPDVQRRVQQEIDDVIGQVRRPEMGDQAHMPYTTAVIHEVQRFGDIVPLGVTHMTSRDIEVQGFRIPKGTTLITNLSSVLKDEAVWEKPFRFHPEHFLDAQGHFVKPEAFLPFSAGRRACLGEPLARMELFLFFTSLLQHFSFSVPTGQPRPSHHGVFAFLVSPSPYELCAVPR
Cytochrome P450 3A4, sequence (P08684 whole entry): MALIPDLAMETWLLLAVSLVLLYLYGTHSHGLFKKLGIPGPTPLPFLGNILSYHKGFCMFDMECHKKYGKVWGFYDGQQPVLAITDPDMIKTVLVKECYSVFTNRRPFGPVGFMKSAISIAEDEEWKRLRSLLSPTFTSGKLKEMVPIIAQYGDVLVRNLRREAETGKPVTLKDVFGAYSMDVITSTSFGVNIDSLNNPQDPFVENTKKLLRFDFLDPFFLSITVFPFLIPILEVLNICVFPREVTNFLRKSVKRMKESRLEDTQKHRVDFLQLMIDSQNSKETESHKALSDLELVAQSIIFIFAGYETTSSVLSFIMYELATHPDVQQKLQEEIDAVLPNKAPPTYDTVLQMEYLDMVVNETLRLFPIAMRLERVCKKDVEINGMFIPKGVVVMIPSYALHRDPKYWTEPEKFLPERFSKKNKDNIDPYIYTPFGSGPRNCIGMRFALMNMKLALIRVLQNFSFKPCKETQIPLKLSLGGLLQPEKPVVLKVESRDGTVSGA

With `O=C(O)CC1CC2(CCN(C(=O)NC3C4CC5CC(C4)CC3C5)CC2)c2c(Br)cccc21` (stereo not drawn), the clearance (in general, a measure of how efficiently the substance is removed, as volume per time) in series [1] worked out at 26.6 mL/min/kg; in [2], 28.1 mL/min/kg; in series [14] it was 13.8 mL/min/kg. In addition, the half-life (as a rule, how long it takes for the measured level to halve) is 3.46 h in series [3], 6.17 h in [7], 6.03 h in series [12] and > 1 h in series [18]. For the same molecule, the IC50 (commonly the midpoint of a concentration-inhibition curve) against Cytochrome P450 2C9 is > 15000 nM; on Cytochrome P450 3A4 it was > 15000 nM; at Cytochrome P450 2D6, > 15000 nM; in [10], > 10000 nM; in series [11], 1.6 nM; in [15], 5.3 nM. Further, the AUC(0-inf) – broadly, total exposure, with the tail of the curve extrapolated – in series [4] worked out at 1720 ng·h/mL; in series [9], 5400 ng·h/mL; in series [13], 743 ng·h/mL. Moreover, the results for the bioavailability in [5], in series [6] and in series [17] were 31%, 90% and 29%, respectively. Also, the concentration at 4 h in series [8] came to 5130 ng/mL; in series [16], 77 ng/mL; in series [19], 442 ng/mL.
For `O=C(NC1C2CC3CC(C2)CC1C3)N1CCC2(CC1)CC(CCO)c1cccc(Br)c12` (stereo not drawn), the IC50 turned out to be 9000 nM in series [10], 1.7 nM in series [11] and 18 nM in [15].
On to `O=C(O)CC1CC2(CCN(C(=O)NC3C4CC5CC(C4)CC3C5)CC2)c2c(Cl)cccc21` (stereo not drawn), for which the figures for the IC50 in [10], in [11] and in series [15] were > 10000 nM, 2.2 nM and 10.7 nM, respectively.
Turning to `Cc1ccc2c(c1)C1(CCN(C(=O)NC3C4CC5CC(C4)CC3C5)CC1)CC2CC(=O)O` (stereo not drawn), the values for the IC50 in [10], in [11] and in series [15] were > 10000 nM, 8.9 nM and 22.5 nM, respectively.
Consider `O=C(O)C[C@H]1CC2(CCN(C(=O)NC3C4CC5CC(C4)CC3C5)CC2)c2c(Br)cccc21` (stereo partly drawn), for which the concentration at 4 h was found to be 7070 ng/mL in [8], 127 ng/mL in series [16] and 393 ng/mL in series [19]. For the same molecule, in the series with Cynomolgus monkey, the Activity was 80%. Further, the IC50 was > 10000 nM in [10], 1.1 nM in [11] and 2.5 nM in series [15].
Turning to `O=C(O)C1CC2(CCN(C(=O)NC3C4CC5CC(C4)CC3C5)CC2)c2ccccc21` (stereo not drawn), the IC50 in [11] is 68.6 nM; in series [15], > 200 nM.
As for `Cc1cccc2c1C1(CCN(C(=O)NC3C4CC5CC(C4)CC3C5)CC1)CC2CC(=O)O` (stereo not drawn), the IC50 is > 10000 nM in series [10], 7.6 nM in series [11] and 18.3 nM in series [15].
For `NC(=O)CC1CC2(CCN(C(=O)NC3C4CC5CC(C4)CC3C5)CC2)c2c(Br)cccc21` (stereo not drawn), the IC50 in [11] is 0.5 nM; in series [15] it was 0.9 nM.
In the case of `CS(=O)(=O)NC(=O)CC1CC2(CCN(C(=O)NC3C4CC5CC(C4)CC3C5)CC2)c2c(Br)cccc21` (stereo not drawn), the IC50 in series [10] was > 10000 nM; in [11], 2 nM; in series [15], 22.3 nM.
On the same counts, the results for `O=C(O)CC1CC2(CCN(C(=O)NC3C4CC5CC(C4)CC3C5)CC2)c2cc(Cl)ccc21` (stereo not drawn) are > 10000 nM, 3.4 nM and 30.2 nM.
On the same counts, the results for `O=C(O)CC1CC2(CCN(C(=O)NC3C4CC5CC(C4)CC3C5)CC2)c2ccc(Cl)cc21` (stereo not drawn) are > 10000 nM, 3.4 nM and 23.2 nM.
With `O=C(O)CC1CC2(CCN(C(=O)NC3C4CC5CC(C4)CC3C5)CC2)c2ccccc21` (stereo not drawn), the clearance in series [1] was 47.1 mL/min/kg. The half-life in series [3] is 2.87 h. Also, the bioavailability (as a rule, dose-corrected exposure relative to a reference, in per cent) in [6] is 94%. In [9], the AUC(0-inf) came out at 3530 ng·h/mL.
With `O=C(NC1C2CC3CC(C2)CC1C3)N1CCC2(CCc3ccccc32)CC1` (stereo not drawn), the IC50 in series [11] worked out at 0.8 nM; in series [15], 2.7 nM.
In the case of `O=C(O)C[C@@H]1CC2(CCN(C(=O)NC3C4CC5CC(C4)CC3C5)CC2)c2c(Br)cccc21` (single isomer, unassigned), the IC50 in [10] is > 10000 nM; in series [11], 2 nM; in [15] it was 7.5 nM.
